The structures appear in SMILES notation. ≈ marks a conversion by molar mass, not a printed value.

For 9 molecules, MIC results are on record in ChEMBL document CHEMBL4041463, “Pyrazolo[1,5-a]pyridine-3-carboxamide hybrids: Design, synthesis and evaluation of anti-tubercular activity” (Eur J Med Chem, 2017).

What all share (type): functional
In test [1] the test system is Mycobacterium tuberculosis. Put plainly: Antitubercular activity against Mycobacterium tuberculosis H37Ra harboring pTYOK in UAIRa broth culture assessed as concentration required to reduce relative luminescence unit to <10% measured after 4 days by autoluminescence assay. Conditions: 96 h.
The subject of test [2] is Mycobacterium tuberculosis. Description: Antitubercular activity against rifampicin resistant Mycobacterium tuberculosis H37Rv harboring rpoB S522L mutant after 5 days. A digest of the protocol:
(§1)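 Ten-point two-fold DMSO dilutions in 7H9-Tw-OADC, final DMSO 2%, top concentration 200 µM. Incubated 5 days; growth read as OD590. Controls: medium/DMSO background, 100 µM rifampicin, DMSO-only, plus rifampicin dose-response. Gompertz fit of % growth; MIC taken as onset of zero growth. Plate acceptance: OD590 >0.2 in maximum-growth wells and rifampicin MIC within 3-fold of expected.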

Test [3] relates to Mycobacterium tuberculosis. Description: Antitubercular activity against fluoroquinolone resistant Mycobacterium tuberculosis H37Rv harboring gyrB D94N mutant after 5 days. In outline: as §1
Test [4] deals with Mycobacterium tuberculosis. Put plainly: Antitubercular activity against isoniazid resistant Mycobacterium tuberculosis H37Rv harboring KAtG Y155 deletion mutant after 5 days. In outline:
as §1

Test [5] deals with Mycobacterium tuberculosis. Put plainly: Antitubercular activity against isoniazid resistant Mycobacterium tuberculosis ATCC 35822 after 5 days. The following applies: ATCC 35822, 120 h. A digest of the protocol: as §1
For test [6], the system named is Mycobacterium tuberculosis. Put plainly: Antitubercular activity against rifampicin resistant Mycobacterium tuberculosis ATCC 35828 after 5 days. The following applies: ATCC 35828, 120 h. In outline: as §1

What is called MIC is the lowest concentration that inhibits growth of the organism. For the molecule `CO[C@H]1/C=C/O[C@@]2(C)Oc3c(C)c(O)c4c(O)c(c(/C=N/N5CCN(C)CC5)c(O)c4c3C2=O)NC(=O)/C(C)=C\C=C\[C@H](C)[C@H](O)[C@@H](C)[C@@H](O)[C@@H](C)[C@H](OC(C)=O)[C@@H]1C` [RIFAMPIN], the MIC in test [1] is 0.03 mg/L (≈ 0.0365 µM); in test [2] it was 0.42 mg/L (≈ 0.51 µM); in test [3] it was 0.017 mg/L (≈ 0.0207 µM); in test [4], 0.016 mg/L (≈ 0.0194 µM); in test [5], 0.007 mg/L (≈ 0.00851 µM); in test [6], more than 41 mg/L.
`CCc1nn2ccc(Cl)cc2c1C(=O)NC/C=C(\C)CCC=C(C)C`: in test [1], the MIC came to 0.3 mg/L (≈ 0.834 µM).
Regarding `Cc1ccn2nc(C)c(C(=O)NCc3ccc(OC(F)(F)F)cc3)c2c1`, the MIC in test [1] amounted to 3 mg/L (≈ 8.26 µM).
As to `CCc1nn2ccc(Cl)cc2c1C(=O)NC[C@H]1CN(c2ccc(N3CCOCC3)c(F)c2)C(=O)O1`, the MIC in test [1] was more than 10 mg/L.
Consider `C[C@H]1COc2c(N3CCN(C)CC3)c(F)cc3c(=O)c(C(=O)O)cn1c23.C[C@H]1COc2c(N3CCN(C)CC3)c(F)cc3c(=O)c(C(=O)O)cn1c23.O` [LEVOFLOXACIN], for which the MIC in test [2] was 0.37 mg/L; in test [3], 10 mg/L; in test [4], 0.44 mg/L; in test [5], 0.59 mg/L; in test [6], 0.63 mg/L.
`CCc1nn2ccc(Cl)cc2c1C(=O)NCc1ccc(-c2ccc(OC(F)(F)F)cc2)nc1`: the MIC in test [1] turned out to be 0.1 mg/L (≈ 0.211 µM).
The same measure, in the same setting: as for `CCc1nn2ccc(Cl)cc2c1C(=O)NCC1CCN(CC23CC4CC(CC(C4)C2)C3)CC1`, the figure is 3 mg/L (≈ 6.4 µM); as for `Cc1ccn2nc(C)c(C(=O)NCc3ccc(N4CCC(Oc5ccc(OC(F)(F)F)cc5)CC4)cc3)c2c1`, 0.03 mg/L (≈ 0.0557 µM).
Take `NNC(=O)c1ccncc1` [ISONIAZID]: the MIC in test [1] is 0.41 mg/L (≈ 2.99 µM); in test [2] it was 0.056 mg/L (≈ 0.408 µM); in test [3], 0.088 mg/L (≈ 0.642 µM); in test [4], more than 27 mg/L; in test [5], more than 27 mg/L; in test [6], 0.11 mg/L (≈ 0.802 µM).
